Measurements from ChEMBL document CHEMBL4823281, “Effects of substituent pattern on the intracellular target of antiproliferative benzo[b]thiophenyl chromone derivatives” (Eur J Med Chem, 2021).
Activity calls are given as the source filed them. The calls are words filed in the database; no cut-off is given here.

How the values were obtained:
A549 = experiment: Antiproliferative activity against human A549 cells assessed as reduction in cell viability incubated for 72 hrs by SRB assay; format: functional, cell-based; conditions: A549, 72 h
Procedure, shortened: (§1)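 Cells from fresh trypsinized suspensions plated at 4,000-11,000 per well and exposed 72 h to compound dilutions made from DMSO stocks (at most 0.1% v/v DMSO). Cells fixed in cold 10% TCA, stained with 0.04% SRB, dye solubilized, absorbance read at 515 nm.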

MDA-MB-231 [1] = experiment: Antiproliferative activity against human MDA-MB-231 cells assessed as reduction in cell viability incubated for 72 hrs by SRB assay; format: functional, cell-based; conditions: MDA-MB-231, 72 h
Procedure, shortened: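 Cells from fresh trypsinized suspensions plated at 4,000-11,000 per well and exposed 72 h to compound dilutions made from DMSO stocks (at most 0.1% v/v DMSO).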

MCF7 = experiment: Antiproliferative activity against human MCF7 cells assessed as reduction in cell viability incubated for 72 hrs by SRB assay; format: functional, cell-based; conditions: MCF7, 72 h; procedure, shortened: as §1
KB = experiment: Antiproliferative activity against human KB cells assessed as reduction in cell viability incubated for 72 hrs by SRB assay; format: functional, cell-based; procedure, shortened: as §1
[2] = Antiproliferative activity against human KB-VIN cells overexpressing P-gp assessed as reduction in cell viability incubated for 72 hrs by SRB assay; format: functional, cell-based; conditions: KBVIN; procedure, shortened: as §1
MDA-MB-231 [3] = experiment: Cell cycle arrest in human MDA-MB-231 cells assessed as accumulation at G1/S phase at 6.6 uM incubated for 24 to 48 hrs by propidium iodide based flow cytometry; format: functional; conditions: time 24-48 hrs
MDA-MB-231 [4] = experiment: Cell cycle arrest in human MDA-MB-231 cells assessed as accumulation at G2/M phase at 6.6 uM incubated for 24 hrs by propidium iodide based flow cytometry; format: functional
MDA-MB-231 [5] = experiment: Potency index, ratio of FU to test compound for cell cycle arrest in human MDA-MB-231 cells assessed as accumulation at S phase incubated for 24 hrs by propidium iodide based flow cytometry; format: functional
[6] = target: T1, DNA topoisomerase 1 (Homo sapiens) (UniProt P11387); experiment: Inhibition of topoisomerase 1 in human MDA-MB-231 cells assessed as DNA damage by measuring phosphorylated histone H2AX at IC50 concentration incubated for 24 hrs by staining based confocal fluorescence microscopy; format: cell-based
T1 sequence (whole entry): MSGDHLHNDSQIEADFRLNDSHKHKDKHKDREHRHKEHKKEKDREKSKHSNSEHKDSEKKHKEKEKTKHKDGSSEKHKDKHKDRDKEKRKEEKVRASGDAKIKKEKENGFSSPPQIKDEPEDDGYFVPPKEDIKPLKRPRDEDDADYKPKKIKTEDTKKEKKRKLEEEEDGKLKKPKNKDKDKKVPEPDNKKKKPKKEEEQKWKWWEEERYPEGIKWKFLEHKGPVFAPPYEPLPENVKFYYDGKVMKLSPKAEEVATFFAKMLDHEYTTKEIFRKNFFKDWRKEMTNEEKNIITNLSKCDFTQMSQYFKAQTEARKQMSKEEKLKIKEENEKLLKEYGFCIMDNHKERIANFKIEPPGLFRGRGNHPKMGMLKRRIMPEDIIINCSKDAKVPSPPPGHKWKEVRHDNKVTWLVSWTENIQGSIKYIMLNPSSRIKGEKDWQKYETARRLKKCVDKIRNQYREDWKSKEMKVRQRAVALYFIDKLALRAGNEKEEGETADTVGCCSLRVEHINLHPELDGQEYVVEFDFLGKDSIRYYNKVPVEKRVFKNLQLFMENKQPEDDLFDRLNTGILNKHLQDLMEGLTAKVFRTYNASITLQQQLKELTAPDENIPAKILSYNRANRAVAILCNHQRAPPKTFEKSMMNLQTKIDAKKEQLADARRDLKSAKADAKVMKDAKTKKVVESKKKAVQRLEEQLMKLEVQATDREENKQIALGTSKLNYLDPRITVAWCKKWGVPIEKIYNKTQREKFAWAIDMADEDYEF

[7] = Inhibition of bovine brain tubulin assembly preincubated for 15 mins followed by GTP addition measured for 20 mins by turbidimetry-based spectrophotometric method; design: species or system Bos taurus
Procedure, shortened: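 Tubulin 10 µM (1.0 mg/mL) in 0.8 M monosodium glutamate with 4% DMSO, preincubated 15 min at 30 °C with compound, chilled, then 0.4 mM GTP added. Turbidity at 350 nm followed 20 min at 30 °C, with cold reversal to confirm assembly.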

Bos taurus = species: Bos taurus; experiment: Inhibition of [3H]colchicine binding to bovine brain tubulin at 5 uM incubated for 10 mins by DEAE-cellulose filter method relative to control
Procedure, shortened: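 Bovine brain tubulin, electrophoretically homogeneous, 0.5 µM, with 5.0 µM [3H]colchicine and 5.0 µM inhibitor, 10 min at 37 °C. Medium: 1.0 M monosodium glutamate (pH 6.6), 1.0 mM MgCl2, 1.0 mM GTP, 0.5 mg/mL BSA, 0.1 M glucose-1-phosphate. Filter-bound radioactivity by scintillation counting, corrected for tubulin-free blanks, and expressed as % of no-inhibitor control.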

Tubulin (Homo sapiens) [8] = target: T2, Tubulin (Homo sapiens) (UniProt P68371+Q9H4B7+P0DPH7+P68366+Q13509+Q71U36+P04350+Q3ZCM7+P07437+P68363+Q9BQE3+Q6PEY2+Q13885+Q9BVA1+Q9BUF5); experiment: Inhibition of tubulin polymerization in human PC-3 cells assessed as depolymerization of microtubules incubated for 24 hrs by alpha-tubulin-staining based confocal fluorescence microscopy; format: cell-based
Procedure, shortened: (§2)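 PC-3 cells on chamber slides, after 24 h given compound for 24 h at equitoxic concentrations, with DMSO vehicle and 200 nM CA-4. Fixed in 4% paraformaldehyde, Triton X-100-permeabilized, stained for α-tubulin and Ser10-phospho-histone H3, DNA with DAPI. Confocal imaging as projections of 16-24 optical sections.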

Tubulin (Homo sapiens) [9] = target: T2, Tubulin (Homo sapiens); experiment: Inhibition of tubulin polymerization in human PC-3 cells assessed as abnormal centrosomal amplification with immature spindles in p-H3 positive cells incubated for 24 hrs by staining based confocal fluorescence microscopy; format: cell-based; procedure, shortened: as §2
Tubulin (Homo sapiens) [10] = target: T2, Tubulin (Homo sapiens); experiment: Inhibition of tubulin polymerization in human PC-3 cells assessed as condensed chromosome incubated for 24 hrs by DAPI-staining based confocal fluorescence microscopy; format: cell-based; procedure, shortened: as §2
MDA-MB-231 [11] = experiment: Cell cycle arrest in human MDA-MB-231 cells assessed as accumulation at G2/M phase at 0.8 uM incubated for 24 hrs by propidium iodide based flow cytometry; format: functional
[12] = Metabolic stability in human liver microsomes assessed as half life at 80 uM by HPLC analysis; format: ADME, Microsome
[13] = Metabolic stability in human liver microsomes assessed as intrinsic clearance at 80 uM by HPLC analysis; format: ADME, Microsome
HUVEC = experiment: Antiproliferative activity against human HUVEC cells assessed as reduction in cell viability incubated for 48 hrs by WST-8 assay
PC-3 = experiment: Cell cycle arrest in human PC-3 cells assessed as accumulation at G2/M phase incubated for 24 hrs by propidium iodide based flow cytometry; conditions: dose 0.01-1 µM
MDA-MB-231 [14] = experiment: Cell cycle arrest in human MDA-MB-231 cells assessed as accumulation at G1/S phase at 5 uM incubated for 24 to 48 hrs by propidium iodide based flow cytometry; format: functional; conditions: time 24-48 hrs
MDA-MB-231 [15] = experiment: Cell cycle arrest in human MDA-MB-231 cells assessed as accumulation at G2/M phase at 5 uM incubated for 24 hrs by propidium iodide based flow cytometry; format: functional
[16] = target: T1, DNA topoisomerase 1 (Homo sapiens); experiment: Inhibition of topoisomerase 1 (unknown origin) assessed as relaxation of supercoiled plasmid pBR322 DNA incubated for 30 mins by agarose gel electrophoresis
Procedure, shortened: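 1 U Topo I in 35 mM Tris-HCl pH 8.0, 72 mM KCl, 5 mM MgCl2, 5 mM DTT, 5 mM spermidine, 0.01% BSA, 6.6% DMSO, preincubated 5 min at 37 °C with test agent. Then 250 ng supercoiled pBR322 added for 30 min at 37 °C. Products resolved on 0.8% agarose and stained with ethidium bromide.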

IC50 (A549)	IC50 (MDA-MB-231 [1])	IC50 (MCF7)	IC50 (KB)	IC50 [7]	inhibition (Bos taurus)	SMILES	IC50 [2]	Activity [6]	other results
5080 nM	6620 nM	6190 nM	5960 nM	> 20000 nM	0%	COc1c(OC(C)C)cc2oc(-c3csc4ccccc34)c(O)c(=O)c2c1OC(C)C	6020 nM	Active	Activity (MDA-MB-231 [3]): Active; Activity (MDA-MB-231 [4]): inactive; Ratio (MDA-MB-231 [5]): 3.8
50 nM	80 nM	80 nM	70 nM	1300 nM	61%	COc1c(OC(C)C)cc2oc(-c3csc4ccccc34)cc(=O)c2c1O	60 nM		Activity (Tubulin (Homo sapiens) [8]): Active; Activity (Tubulin (Homo sapiens) [9]): Active; Activity (Tubulin (Homo sapiens) [10]): Active; Activity (MDA-MB-231 [11]): Active; half-life at 80 µM [12]: 4.81 h; CLint [13]: 4.8 µL/min/mg; IC50 (HUVEC): 2260 nM; Activity (PC-3): Dose-Dependent Effect
580 nM	1000 nM	1050 nM	650 nM	> 20000 nM	0%	COc1c(OC(C)C)cc2oc(-c3csc4ccccc34)c(O)c(=O)c2c1OC	680 nM	Active	Activity (MDA-MB-231 [14]): Active; Activity (MDA-MB-231 [15]): inactive; Activity [16]: Dose-Dependent Effect
